VIM-2 inhibitor = inhibitors of Pseudomonas aeruginosa VIM-2 metallo-beta-lactamase. purified VIM-2, nitrocefin hydrolysis, epi-absorbance fluorescence. inhibition, % at 5.6 µM. 290,000 tested, 0.89% active. AID 1527;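 active = inhibition above the mean of all tested compounds plus 3 SD, cutoff set per screening run, cut at about 7.5% in these data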;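 also: red hydrolysis product quenches plate fluorescence so inhibitors raise well fluorescence; 0% = enzyme with DMSO and 100% = DMSO without enzyme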
MIN6 prolif = induces beta-cell replication in MIN6 cells. MIN6 cells proliferation, ATPlite luminescence, 48 h; cells starved in 0.2% serum; 100% = growth in 10% serum. proliferation, % at 10 µM. 330,000 tested, 0.29% active. AID 2380;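 active = compounds whose signal lies at least 3.5 SD above the mean of all wells on their plate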;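 also: 0% = DMSO-treated cells in low-serum medium and 100% = 10% serum control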
HKDC1 inh = inhibitors of human hexokinase HKDC1; Q2TB90; recombinant HKDC1, G6PDH/diaphorase resazurin coupled fluorescence; inhibition, % at 20 µM; 340,000 tested, 0.16% active; AID 493160;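 active = inhibition above about 35% when tested at 20 µM, limit read from the data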;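 also: plate controls were DMSO wells with enzyme for no effect and DMSO wells lacking enzyme for full effect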
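Assay system: recombinant HKDC1 hexokinase; detection: coupled resazurin fluorescence, excitation 525 nm, emission 613 nm; benchmarks: DMSO-plus-enzyme-mix negative control, buffer-substituted positive control; compound dosing: single 20 µM dose; schedule: 90 min at room temperature in dark; also added: glucose plus 1 mM ATP as hexokinase substrates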
PvdQ inh = P. aeruginosa PvdQ acylase inhibition; inhibition, % at 10 µM; purified PvdQ acylase, fluorescence plate reader; AID 488965; 340,000 tested, 0.063% active; in the data active = inhibition above about 30%, passing the limit was not always enough;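 also: 0% = vehicle neutral wells and 100% = reference inhibitor wells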
ATG4B inhibitor = inhibitors of human ATG4B cysteine protease. Q9Y4P1. ATG4B cleavage of LC3-PLA2, NBD-HPC fluorescence, 1 h. inhibition, % at 8.33 µM. 340,000 tested, 0.51% active; in the data active = inhibition above about 40%
Target sequence (Q9Y4P1 whole entry, looked up): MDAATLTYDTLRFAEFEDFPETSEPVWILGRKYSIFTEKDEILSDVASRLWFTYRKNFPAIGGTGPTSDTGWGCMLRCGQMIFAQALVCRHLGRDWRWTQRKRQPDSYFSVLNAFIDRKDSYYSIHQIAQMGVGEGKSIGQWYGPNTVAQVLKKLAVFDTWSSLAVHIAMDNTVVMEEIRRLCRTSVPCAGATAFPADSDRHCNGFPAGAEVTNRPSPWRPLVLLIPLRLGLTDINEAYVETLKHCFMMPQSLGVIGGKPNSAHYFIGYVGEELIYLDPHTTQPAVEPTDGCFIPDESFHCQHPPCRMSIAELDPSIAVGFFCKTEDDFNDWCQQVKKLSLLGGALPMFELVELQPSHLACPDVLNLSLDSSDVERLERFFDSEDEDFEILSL
IMP-1 inh = inhibitors of Pseudomonas aeruginosa IMP-1 metallo-beta-lactamase. purified IMP-1, nitrocefin hydrolysis, epi-absorbance fluorescence. inhibition, % at 5.6 µM. 290,000 tested, 0.45% active;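 active = inhibition above the mean plus 3 SD of all compounds in the same screening run, cut at about 4.5% in these data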;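 also: 0% = IMP-1 with DMSO and 100% = DMSO wells lacking enzyme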
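System: Purified IMP-1 | Read-out basis: Percent enzyme inhibition | Controls: IMP-1 with DMSO as 0%, enzyme-free DMSO as 100% | Replicates: One well per compound | Doses: 5.6 µM nominal single concentration | Detection: Epi-absorbance fluorescence, 480 nm excitation, 530 nm emission | Incubation: 25 °C, 15 min preincubation, 25 min reaction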
Starred values were filed as active, the others as inactive; · = no result shown. Rows were chosen to be rich in hits. Some 2% of all compounds tested hit in one or more screens of this group.

SMILES	VIM-2 inhibitor	MIN6 prolif	HKDC1 inh	PvdQ inh	ATG4B inhibitor	IMP-1 inh
Cc1c(OC(C(=O)O)c2ccccc2)ccc2c3c(c(=O)oc12)CCC3 (stereo not drawn)	7.7*	1.8	2.9	-13.5	4.6	-1.9
CC1CCN(c2ccccc2NC(=S)NC(=O)C(C)(C)C)CC1	-0.3	-5.1	17.3	-15.9	9.5	6.3*
COc1ccccc1CNC(=O)N1CCN(c2ccccc2C)CC1	1.1	-2.2	-3.1	-9.8	6.0	52.5*
COc1ccc(CNC(=O)COC(=O)CN2C(=O)NC3(CCCC3)C2=O)cc1	·	-4.9	-2.3	-16.5	-1.4	·
COc1ccc2nc(Nc3nc(CSc4nnnn4-c4ccccc4)cc(=O)[nH]3)nc(C)c2c1	1.3	-5.8	1.5	-1.4	-3.2	4.9*
COc1ccc(-c2cn3cc(C)ccc3n2)cc1F	-1.6	-4.6	-4.5	58.7*	0.9	-4.6
COc1ccc(N/C=C/c2nc(SC)nnc2C)cc1	7.8*	5.2	13.0	-12.0	-11.2	-2.5
CC(=O)COc1ccc2oc(=O)cc(-c3cc4ccccc4o3)c2c1	8.3*	9.9	12.4	-1.4	-14.2	-1.9
CCn1c(SCC(=O)N2CCN(c3ccccc3)CC2)nc2c(c1=O)SC(C)C2 (stereo not drawn)	-0.5	1.6	-2.2	-15.4	-9.0	4.9*
COc1cc(CN(C)C(=O)C2CCN(S(=O)(=O)c3cccs3)CC2)ccc1OC(F)F	·	·	-2.6	-4.7	-7.0	·
CCOc1ccccc1C(=O)N/N=C/c1cccc2cccnc12	9.2*	-0.6	-5.7	-3.6	-9.3	-4.8
CN(c1ncnc(N)c1[N+](=O)[O-])C1CCS(=O)(=O)C1 (stereo not drawn)	-2.4	0.3	-11.5	2.6	-7.2	-5.2
O=C(NN1C(=O)/C(=C/C=C/c2ccco2)SC1=S)c1ccccc1O	1.1	-2.4	18.8	-2.4	69.6*	1.4
CC(C)C(=O)NC(=S)Nc1ccccc1C(=O)Nc1ccccc1	-2.9	-1.6	-9.4	-5.5	-5.6	19.0*
CCCNS(=O)(=O)c1ccc(OC)c(Cl)c1Cl	-2.6	-0.1	-5.3	38.6*	0.9	-3.4
Cc1cc2oc(=O)cc(-c3cc4ccccc4o3)c2cc1O	1.2	3.0	10.2	-7.7	-11.2	6.0*
COc1ccc(CN(C(=O)Cc2c[nH]c3ccccc23)C(C(=O)NC2CCCCC2)c2ccc(C)o2)cc1 (stereo not drawn)	-2.2	-5.8	7.6	3.6	-3.4	49.4*
CN(C)CCn1c(SCc2ccccc2C#N)nc2c(sc3ccccc32)c1=O	10.4*	0.2	8.9	-6.8	-11.4	2.5
CC(c1ccccc1)n1c(-c2ccc(Cl)cc2)n[nH]c1=S (stereo not drawn)	-2.1	-0.8	1.7	-16.9	-3.9	-2.4
Cc1c(-n2c(SCC(=O)O)nnc2-c2ccccc2Br)c(=O)n(-c2ccccc2)n1C	12.2*	-2.7	-8.6	-2.9	-1.5	-2.7
Nc1nc(NCc2ccc(Cl)cc2)nc(NCCO)c1[N+](=O)[O-]	-0.8	0.1	-0.9	-5.4	-1.4	-2.3
COc1ccccc1C(=O)NNC(=O)c1ccccc1F	-1.6	-3.1	-12.2	-1.9	-2.7	8.6*
COc1cc(NC(=O)c2cc(S(=O)(=O)N3CCCCC3)ccc2N2CCOCC2)cc(OC)c1	·	3.5	-2.6	-7.2	-2.0	·
CC(C)N(C(=O)c1ccc(C(=O)Nc2ccc([N+](=O)[O-])cc2)cc1)C(C)C	1.7	-0.1	-6.2	1.8	3.6	5.6*
CCOc1ccc(-c2nnc(-c3cccnc3)o2)cc1OCC	11.3*	-3.2	3.0	-13.2	-9.3	-4.2
SMILES	VIM-2 inhibitor	MIN6 prolif	HKDC1 inh	PvdQ inh	ATG4B inhibitor	IMP-1 inh
Cc1cc(NC(=O)CN(C)C)c([N+](=O)[O-])cc1C	-2.6	-0.5	-13.5	-7.5	-2.4	-0.8
C/C(CCc1oc2ccc(Br)cc2c1-c1ccc(C)o1)=N/O	-3.7	0.0	-2.2	-21.9	34.6	-1.5
CC(C)OCCCNC(=O)C(NS(=O)(=O)c1ccc2c(c1)c(=O)n(C)c(=O)n2C)c1ccccc1 (stereo not drawn)	-2.1	-2.5	·	·	·	-1.7
O=C1OC(c2ccccc2)=N/C1=C\C=C\c1ccco1	1.2	-0.1	5.1	9.5	3.0	-3.3
CC(c1ccccc1)C1CC(=O)N(c2ccccc2)C1=O (stereo not drawn)	-2.0	0.5	-0.7	0.1	-1.2	-1.4
CCCc1cc(-n2ccnc2)n2c(nc3ccccc32)c1C#N	5.4	-3.6	5.4	-9.5	12.6	-6.7
CSCC[C@H](NC(=O)[C@@H]1CSC2c3ccccc3C(=O)N21)C(=O)NC1CCCC1 (stereo partly drawn)	1.6	1.6	-4.1	5.8	1.3	-2.4
O=C(COC(=O)c1c2c(nc3ccccc13)/C(=C/c1ccco1)CC2)NC1CCCC1	-2.5	·	17.6	-3.6	0.4	0.2
CCCNc1nc(C)cc(-c2cc(C(=O)Nc3ccccc3)on2)n1	·	1.9	-5.7	-5.5	1.9	·
O=C(Nc1ccc(Cl)cc1)N(Cc1nnc2n1CCCCC2)c1ccccc1	-0.2	-1.6	-4.6	7.4	-3.6	5.4*
COc1ccc(-c2cc(OC(=O)c3ccc(F)cc3)c3c(C)oc(C)c3c(=O)c2)cc1	-1.6	-6.1	·	·	·	4.9*
Cc1c(OC(C)C(=O)NCC(O)c2ccccc2)ccc2c3c(c(=O)oc12)CCCC3 (stereo not drawn)	10.5*	0.3	-3.2	8.3	3.5	1.6
O=C(c1ccc2[nH]c(=O)c(=O)[nH]c2c1)N1CCc2ccccc2C1	1.1	-1.2	-4.1	-14.4	-8.2	-1.5
CCOc1ccc(CNC(=S)NCc2ccc(OCC)cc2)cc1	-3.8	-1.0	7.1	-4.5	0.4	-6.2
CCSc1nnc(NC(=O)[C@H](C)NC(=O)c2ccccc2Cl)s1	-3.0	-3.2	-2.3	-5.1	-6.0	-3.4
COCc1cc(CN2CCCC2)c(O)c2ncccc12	8.2*	-2.0	-9.7	0.2	-14.2	-0.4
Fc1ccccc1Nc1ncnc2c1nnn2Cc1ccccc1	-1.9	-0.7	-1.1	-10.9	24.9	-3.0
CC(C)c1[nH]nc2c1C1(CCN(Cc3ccccc3)CC1)C(C#N)=C(N)O2	2.6	0.8	9.3	-11.8	-2.5	-3.4
CC1(CCC(=O)N2CCCC(N3CCN(c4cccc(C(F)(F)F)c4)CC3)C2)CC1 (stereo not drawn)	-4.3	-3.4	2.3	-9.9	3.4	-2.9
COCCCn1c(C(=O)NCCN2CCOCC2)cc2c(=O)n3cccc(C)c3nc21	9.4*	0.9	-4.3	-6.9	-1.7	-0.3
Cc1ccc2oc(=O)c3cc(C(=O)NCCN4CCN(C)CC4)sc3c2c1	11.7*	-3.6	1.6	-19.4	-3.6	-2.1
O=C(Cc1ccc(F)cc1)N1CCC(N2CCC(C(=O)N3CCOCC3)CC2)CC1	-0.9	-3.7	-10.4	-16.4	-3.5	2.4
Cc1ccc(N(CC(=O)NC2CCCC2)C(=O)CNC(=O)c2cccs2)c(C)c1	-1.8	0.0	-2.3	-21.2	-0.5	-3.1
COc1ccc(-c2nc3scc(-c4ccc(OC)c(OC)c4)c3c(=O)o2)cc1	-0.2	-4.0	-6.9	-5.5	-7.2	5.0*

Compound activity: PubChem BioAssay, several laboratories
